Results from ChEMBL document CHEMBL3244050, “Synthesis and biological activity of beta-endorphin and analogues. Additional evidence for multiple opiate receptors” (J Med Chem, 1978).

Tests used:
[1] = Retardation factor of the compound using 1-butanol-pyridine-0.6 M ammonium acetate in 0.1% aqueous acetic acid at ratio of 5:3:11 (v/v) as solvent system by partition chromatography; format: physicochemical; conditions: buffer
[2] = Retardation factor of the compound using 1-butanol-pyridine-acetic acid-water at ratio of 6.0:6.0:1.2:4.8 as solvent system by thin layer chromatography; format: physicochemical; conditions: buffer
[3] = Retardation factor of the compound using 1-butanol-acetic acid-water at ratio of 4:3:3 as solvent system by thin layer chromatography; format: physicochemical; conditions: buffer
[4] = Retardation factor of the compound measured at 400 V for 4 hrs by paper electrophoresis; format: physicochemical
[5] = target: T1, Opioid receptor (Rattus norvegicus) (UniProt P33533+P34975+P33535); test: Displacement of [3H]naloxone from opioid receptor in rat brain after 30 mins; format: tissue-based
Outline: (§1)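 Rat brain homogenate (2-mL aliquots, ca. 1 mg wet weight) incubated with […] [3H]naloxone (25 Ci/mmol) for 30 min at 25 °C, with test peptides at three to five concentrations. Each concentration run as three separate sets of duplicates. ID50 taken from log-probit plots. The relative value is expressed against natural sheep beta-endorphin.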

[6] = target: T1, Opioid receptor (Rattus norvegicus); test: Displacement of [3H]naloxone from opioid receptor in rat brain after 30 mins relative to natural sheep beta-endorphin; format: tissue-based; outline: as §1
[7] = target: T1, Opioid receptor (Rattus norvegicus); test: Modulation of opioid receptor in rat vas deferens assessed as inhibition of electrically evoked contractions; format: tissue-based
Outline: (§2)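 Rat vas deferens, electrically stimulated; depression of contractions recorded over five increasing concentrations. Each concentration is the mean from six different tissues. ID50 derived from log-probit plots. The relative value and ratio are expressed against natural sheep beta-endorphin.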

[8] = target: T1, Opioid receptor (Rattus norvegicus); test: Modulation of opioid receptor in rat vas deferens assessed as inhibition of electrically evoked contractions relative to natural sheep beta-endorphin; format: tissue-based; parameters: scale not given: the % may be the effect or the level left; outline: as §2
Cavia porcellus [9] = species: Cavia porcellus; test: Modulation of opioid receptor in guinea pig ileum assessed as inhibition of electrically evoked contractions; format: tissue-based
Outline: (§3)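 Guinea pig ileum, electrically stimulated; depression of contractions measured. Each tissue received increasing concentrations of only one compound, to avoid tachyphylaxis seen with repeat doses given 30 min apart. ID50 taken from log-probit plots of five increasing concentrations, each the mean from six tissues. The relative value is expressed against natural sheep beta-endorphin.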

Cavia porcellus [10] = species: Cavia porcellus; test: Modulation of opioid receptor in guinea pig ileum assessed as inhibition of electrically evoked contractions relative to natural sheep beta-endorphin; format: tissue-based; parameters: scale not given: the % may be the effect or the level left; outline: as §3

ID50 [5] [nM] | Activity [6] [%] | ID50 [7] [nM] | Activity [8] [%] | Molecule | Rf [1] | Rf [2] | Rf [3] | Rf [4] | ID50 (Cavia porcellus [9]) [nM] | Activity (Cavia porcellus [10]) [%]
 |  |  |  | CC[C@H](C)[C@H](NC(=O)[C@H](C)NC(=O)[C@H](CC(N)=O)NC(=O)[C@H](CCCCN)NC(=O)[C@H](Cc1ccccc1)NC(=O)[C@H](CC(C)C)NC(=O)[C@@H](NC(=O)[C@@H](NC(=O)[C@H](CC(C)C)NC(=O)[C@@H]1CCCN1C(=O)[C@@H](NC(=O)[C@H](CCC(N)=O)NC(=O)[C@H](CO)NC(=O)[C@H](CCCCN)NC(=O)[C@H](CCC(=O)O)NC(=O)[C@H](CO)NC(=O)[C@@H](NC(=O)[C@H](CC[S+](C)[O-])NC(=O)[C@H](Cc1ccccc1)N(C)C(=O)CNC(=O)[C@@H](C)NC(=O)[C@@H](N)Cc1ccc(O)cc1)[C@@H](C)O)[C@@H](C)O)C(C)C)[C@@H](C)O)C(=O)N[C@H](C(=O)N[C@@H](CCCCN)C(=O)N[C@@H](CC(N)=O)C(=O)N[C@@H](C)C(=O)N[C@@H](Cc1ccc(O)cc1)C(=O)N[C@@H](CCCCN)C(=O)N[C@@H](CCCCN)C(=O)NCC(=O)N[C@@H](CCC(=O)O)C(=O)O)[C@@H](C)CC (some centres undefined) | 0.21 | 0.42 | 0.061 | 0.47 |  | 
 |  |  |  | BETA-ENDORPHIN [listing 1 of 2 here] | 0.2 | 0.45 | 0.077 | 0.47 |  | 
10 | 100 | 130 | 100 | BETA-ENDORPHIN [listing 2 of 2 here] |  |  |  |  | 27 | 100
